Structures are written as SMILES. Active and inactive are the calls of the source. The rule behind the calls is not given here.

Experimental findings from ChEMBL document CHEMBL2034960, “Bryonolic acid transcriptional control of anti-inflammatory and antioxidant genes in macrophages in vitro and in vivo” (J Nat Prod, 2012) are described below.

Series [1] concerns RAW264.7. Nature of the series: Cytotoxicity against mouse RAW264.7 cells at 100 uM after 8 hrs by MTT assay. Particulars: raw264.7, 8 h. It counts as cell-based.
Series [2] concerns the target T1, Nuclear factor erythroid 2-related factor 2 (Mus musculus) (UniProt Q60795).
T1 sequence (whole entry): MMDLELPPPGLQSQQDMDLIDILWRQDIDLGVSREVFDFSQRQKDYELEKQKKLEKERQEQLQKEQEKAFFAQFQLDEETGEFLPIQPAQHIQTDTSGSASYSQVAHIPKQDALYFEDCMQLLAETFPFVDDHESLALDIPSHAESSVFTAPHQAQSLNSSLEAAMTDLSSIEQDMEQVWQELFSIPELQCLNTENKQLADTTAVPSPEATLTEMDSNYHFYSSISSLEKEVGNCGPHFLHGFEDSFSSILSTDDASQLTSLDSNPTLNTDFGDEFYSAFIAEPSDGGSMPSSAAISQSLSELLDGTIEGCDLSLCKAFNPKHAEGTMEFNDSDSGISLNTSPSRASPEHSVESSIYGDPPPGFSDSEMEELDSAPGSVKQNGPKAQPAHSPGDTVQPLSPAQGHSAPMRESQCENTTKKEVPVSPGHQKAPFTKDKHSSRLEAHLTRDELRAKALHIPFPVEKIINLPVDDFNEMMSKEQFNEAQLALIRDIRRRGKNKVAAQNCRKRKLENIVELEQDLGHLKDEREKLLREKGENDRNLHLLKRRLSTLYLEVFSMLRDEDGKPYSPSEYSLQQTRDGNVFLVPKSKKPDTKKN
Nature of the series: Induction of Nrf2-mediated NQO1 mRNA expression in mouse RAW264.7 cells at 100 uM after 2 to 4 hrs by quantitative RT-PCR analysis relative to control. It counts as cell-based.

In series [3] the target is T1, Nuclear factor erythroid 2-related factor 2 (Mus musculus). Nature of the series: Induction of Nrf2-mediated CAT mRNA expression in mouse RAW264.7 cells at 100 uM after 4 to 20 hrs by quantitative RT-PCR analysis relative to control. The class given is cell-based.
For series [4], the system named is RAW264.7. Nature of the series: Antioxidant activity in LPS-stimulated mouse RAW264.7 cells assessed as induction of HO-1 mRNA expression at 100 uM after 4 hrs by RT-PCR analysis. The class given is functional, cell-based.
The test system of series [5] is RAW264.7. Nature of the series: Antiinflammatory activity in mouse RAW264.7 cells assessed as inhibition of LPS-induced nitric oxide production at 50 to 100 uM after 24 hrs by Griess method. The arrangement: scale not given: the % may be the effect or the level left. The class given is functional.
Series [6] has as its target T1, Nuclear factor erythroid 2-related factor 2 (Mus musculus). Nature of the series: Induction of Nrf2-mediated HO1 mRNA expression in mouse RAW264.7 cells at 100 uM after 24 hrs by quantitative RT-PCR analysis relative to control. The class given is cell-based.
Series [7] has the same target. Nature of the series: Induction of Nrf2 in mouse RAW264.7 cells assessed as […] in CAT mRNA expression at 100 uM after 24 hrs by quantitative RT-PCR analysis relative to control. It counts as cell-based.
The target is the same in series [8]. Nature of the series: Induction of Nrf2-mediated HO1 mRNA expression in mouse RAW264.7 cells at 100 uM after 2 to 4 hrs by quantitative RT-PCR analysis relative to control. The class given is cell-based.
Series [9] has the same target. Nature of the series: Induction of Nrf2-mediated NQO1 mRNA expression in mouse RAW264.7 cells at 100 uM after 24 hrs by quantitative RT-PCR analysis relative to control. It counts as cell-based. In short, it runs like this: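 RAW 264.7 cells (DMEM, 10% FBS, 37°C, 5% CO2) exposed to 100 μM compound for a series of time points without stated LPS activation. Total RNA isolated, converted to cDNA, and NQO1 quantified by TaqMan real-time RT-PCR using mouse-specific assays. Fold change versus control derived by the ΔΔCt relative quantification method (40 cycles, 95/60 °C).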

For `CC1(C)[C@@H](O)CC[C@]2(C)[C@H]3C(=O)C=C4[C@@H]5C[C@@](C)(C(=O)O)CC[C@]5(C)CC[C@@]4(C)[C@]3(C)CC[C@@H]12` [ENOXOLONE], the Activity result in the series on RAW264.7 [1] is “Toxic”.

`CC1(C)CC[C@]2(C(=O)O)CC[C@]3(C)C(=CC[C@@H]4[C@@]5(C)CC[C@H](O)C(C)(C)[C@@H]5CC[C@]43C)[C@@H]2C1` [OLEANOLIC_ACID]: the result (in series [2]; in [3]; in the series with RAW264.7 [4]; in [8]) was Active. Also, the Activity entry in the series with RAW264.7 [1] is listed as “Non-toxic”; in the series with RAW264.7 [5], 85%. In addition, the result in series [6], in [7] and in [9] was inactive.

On to `C[C@H]1[C@H](C)CC[C@]2(C(=O)O)CC[C@]3(C)C(=CC[C@@H]4[C@@]5(C)CC[C@H](O)C(C)(C)[C@@H]5CC[C@]43C)[C@H]12` [URSOLIC ACID], for which the Activity result in the series with RAW264.7 [1] is on record as “Toxic”.

In the case of `C=C(C)[C@@H]1CC[C@]2(C(=O)O)CC[C@]3(C)[C@H](CC[C@@H]4[C@@]5(C)CC[C@H](O)C(C)(C)[C@@H]5CC[C@]43C)[C@@H]12` [BETULINIC ACID], the Activity result in the series on RAW264.7 [1] is given as “Toxic”.
